From ChEMBL document CHEMBL1141222, “Antitrypanosomal, antileishmanial, and antimalarial activities of quaternary arylalkylammonium 2-amino-4-chlorophenyl phenyl sulfides, a new class of trypanothione reductase inhibitor, and of N-acyl derivatives of 2-amino-4-chlorophenyl phenyl sulfide” (J Med Chem, 2005)
Converted amounts (≈) assume the structure as drawn.

How the values were obtained:
[1] = test system: Leishmania donovani; experiment: Antileishmanial activity against Leishmania donovani HU3; format: functional, organism-based
Outline: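 Peritoneal exudate macrophages from CD1 mice (harvested 24 h after starch induction) held 24 h in RPMI1640 + 10% HIFCS, 37 °C, 5% CO2, then infected with hamster-spleen HU3 amastigotes at 5:1. After 24 h, drug exposure for 5 days (overlay replaced day 3), top 30 µg/mL, quadruplicate. Giemsa-stained slides scored microscopically; IC50 by curve fit. Pentostam positive control.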

[2] = target: T1, Trypanothione reductase (Trypanosoma cruzi, UniProt P28593); experiment: (§1) Mixed inhibition of trypanothione reductase from Trypanosoma cruzi using TSST substrate
Outline: (§2)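 E. coli JM109-expressed T. cruzi TR (3 µg/mL), 25 °C, 0.02 M HEPES pH 7.25 containing 0.15 M KCl, 1 mM EDTA and 0.1 mM NADPH. TSST as variable substrate at 30-240 µM against a series of inhibitor concentrations. Absorbance read at 340 nm. Ki and Ki′ obtained from Dixon, Lineweaver-Burk and Cornish-Bowden plots fitted to a mixed inhibition model.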

[3] = target: Trypanothione reductase (Trypanosoma cruzi) (UniProt P28593); experiment: as §1; outline: as §2
[4] = test system: Trypanosoma brucei rhodesiense; experiment: Antitrypanosomal activity against Trypanosoma brucei rhodesiense STIB900; format: functional, organism-based
Outline: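 STIB900 bloodstream trypomastigotes in HMI-18 + 15% HIFCS, seeded at 2 × 10⁵/mL onto drug dilutions (top 30 µg/mL), 72 h at 37 °C, 5% CO2; pentamidine reference.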

[5] = test system: KB; experiment: Cytotoxicity in KB cells; format: functional, cell-based; settings: Homo sapiens
[6] = test system: Plasmodium falciparum; experiment: Antimalarial activity against Plasmodium falciparum 3D7; format: functional, organism-based
Outline: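 Asynchronous 3D7 cultures (65-75% rings) in RPMI 1640, 5% hematocrit, 0.5% parasitemia, 37 °C, 5% CO2; top final drug concentration 30. After 24 h, [3H]-hypoxanthine ([…]) added, then 48 h more. Plates freeze/thawed and harvested; uptake by scintillation counting; IC50 by curve fit.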

[7] = test system: Trypanosoma cruzi; experiment: Antitrypanosomal activity against Trypanosoma cruzi Tulahuan; format: functional, organism-based
[8] = target: T1, Trypanothione reductase; experiment: Linear competitive inhibition of trypanothione reductase from Trypanosoma cruzi using (ZCG.dmapa)2 substrate
[9] = target: T1, Trypanothione reductase; experiment: Linear competitive inhibition of trypanothione reductase from Trypanosoma cruzi using TSST substrate
[10] = target: T2, Glutathione reductase, mitochondrial (Homo sapiens, UniProt P00390); experiment: Inhibitory activity against human glutathione reductase at 0.5 mM
T2 sequence (P00390 whole entry): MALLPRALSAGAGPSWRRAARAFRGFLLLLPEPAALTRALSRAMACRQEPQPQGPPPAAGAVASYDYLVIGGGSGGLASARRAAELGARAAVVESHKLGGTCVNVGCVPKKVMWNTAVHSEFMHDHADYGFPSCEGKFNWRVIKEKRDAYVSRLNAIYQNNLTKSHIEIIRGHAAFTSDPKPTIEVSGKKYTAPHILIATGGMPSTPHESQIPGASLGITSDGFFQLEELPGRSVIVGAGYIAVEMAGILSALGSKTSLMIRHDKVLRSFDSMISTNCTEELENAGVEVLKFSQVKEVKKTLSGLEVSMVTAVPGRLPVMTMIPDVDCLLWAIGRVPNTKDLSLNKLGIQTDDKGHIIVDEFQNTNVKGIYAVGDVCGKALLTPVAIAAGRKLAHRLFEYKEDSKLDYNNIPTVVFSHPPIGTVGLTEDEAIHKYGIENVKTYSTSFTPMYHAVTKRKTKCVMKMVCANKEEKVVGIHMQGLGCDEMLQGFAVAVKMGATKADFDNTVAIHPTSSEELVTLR

[11] = target: T1, Trypanothione reductase; experiment: Inhibitory activity against trypanothione reductase from Trypanosoma cruzi using 0.12 mM TSST substrate
Outline: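 Recombinant T. cruzi TR overexpressed in E. coli JM109, homogeneous by SDS-PAGE. I50 read by interpolation from velocity vs inhibitor concentration, fitted to the linear competitive equation by nonlinear regression.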

Sequence of Trypanothione reductase (Trypanosoma cruzi) (P28593 whole entry, looked up): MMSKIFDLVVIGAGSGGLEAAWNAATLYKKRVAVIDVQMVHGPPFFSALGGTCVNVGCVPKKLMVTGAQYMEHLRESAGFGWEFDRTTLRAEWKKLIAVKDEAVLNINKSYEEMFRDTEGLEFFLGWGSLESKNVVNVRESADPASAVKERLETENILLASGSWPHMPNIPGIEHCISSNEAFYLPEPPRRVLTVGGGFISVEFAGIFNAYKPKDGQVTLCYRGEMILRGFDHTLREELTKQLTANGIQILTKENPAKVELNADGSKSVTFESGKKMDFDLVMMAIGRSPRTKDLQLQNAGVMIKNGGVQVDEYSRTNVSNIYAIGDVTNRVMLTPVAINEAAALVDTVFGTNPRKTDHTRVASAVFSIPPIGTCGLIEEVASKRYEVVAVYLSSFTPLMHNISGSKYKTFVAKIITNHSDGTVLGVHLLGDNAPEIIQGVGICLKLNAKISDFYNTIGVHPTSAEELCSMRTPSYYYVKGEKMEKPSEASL
T1 sequence (P28593 whole entry): as the sequence (P28593 whole entry, looked up) above

| SMILES | IC50 [1] | IC50 [2] | Ki [2] | Ki' [3] | IC50 [4] | IC50 [5] | IC50 [6] | IC50 [7] | Ki [8] | Ki [9] | Ki [10] | IC50 [11] |
| --- | --- | --- | --- | --- | --- | --- | --- | --- | --- | --- | --- | --- |
| CCCC(=O)Nc1cc(Cl)ccc1Sc1ccccc1 | > 30 µg/mL | 30.5 µM | 11.3 µM | 42.6 µM | 14.2 µg/mL (≈ 46.4 µM) | > 300 µg/mL | 19.1 µg/mL (≈ 62.5 µM) | 9.4 µg/mL (≈ 30.7 µM) |  |  |  |  |
| C[N+](C)(CCCNc1cc(Cl)ccc1Sc1ccccc1)C(c1ccccc1)c1ccccc1 |  |  |  |  |  |  |  |  | 5.3 µM |  |  |  |
| CCC(=O)Nc1cc(Cl)ccc1Sc1ccccc1 | > 30 µg/mL | 31.6 µM | 20 µM | 29.3 µM | 11.3 µg/mL (≈ 38.7 µM) | 93.1 µg/mL (≈ 319 µM) | > 30 µg/mL | 18.3 µg/mL (≈ 62.7 µM) |  |  |  |  |
| C[N+](C)(CCCNc1cc(Cl)ccc1Sc1ccccc1)c1ccc(OCc2ccccc2)cc1 |  |  |  |  |  |  |  |  | 6.6 µM |  |  |  |
| CC(C)(C)c1ccc([N+](C)(C)CCCNc2cc(Cl)ccc2Sc2ccccc2)cc1 | 3.9 µg/mL |  |  |  | 0.01 µg/mL | 2.14 µg/mL | 0.6 µg/mL | < 1.1 µg/mL | 6.5 µM | 2.67 µM |  |  |
| Nc1cc(Cl)ccc1Sc1ccccc1 | > 30 µg/mL |  | 150 µM | 860 µM | 4.4 µg/mL (≈ 18.7 µM) | 47.9 µg/mL (≈ 203 µM) | 11.3 µg/mL (≈ 47.9 µM) | 6.7 µg/mL (≈ 28.4 µM) |  |  |  |  |
| C[N+](C)(CCCNc1cc(Cl)ccc1Sc1ccccc1)c1ccc(Cl)c(Cl)c1 |  |  |  |  |  |  |  |  | 1.69 µM |  | Not Active |  |
| O=[N+]([O-])c1cc(Cl)ccc1Sc1ccccc1 | > 30 µg/mL |  |  |  | 11.5 µg/mL (≈ 43.3 µM) | 43.1 µg/mL (≈ 162 µM) | 15.6 µg/mL (≈ 58.7 µM) | 11.3 µg/mL (≈ 42.5 µM) |  |  |  |  |
| O=C(Nc1cc(Cl)ccc1Sc1ccccc1)c1ccccc1 | > 30 µg/mL | 49.6 µM | 24.5 µM | 37.7 µM | 8.7 µg/mL (≈ 25.6 µM) | 9 µg/mL (≈ 26.5 µM) | > 30 µg/mL | 19.8 µg/mL (≈ 58.3 µM) |  |  |  |  |
| CC(C)(C)c1ccc([N+](C)(C)CCCN)cc1 | > 30 µg/mL |  | 0.15 µM |  | > 30 µg/mL | > 300 µg/mL | > 30 µg/mL | > 30 µg/mL |  |  |  | 0.6 µM |
| C[N+](C)(CCCN1c2ccccc2Sc2ccc(Cl)cc21)c1ccc(Cl)c(Cl)c1 | 4 µg/mL |  | 0.44 µM | 3.5 µM | 0.02 µg/mL | 3.5 µg/mL | 0.47 µg/mL | < 1.1 µg/mL |  | 0.18 µM |  |  |
| O=C(Nc1cc(Cl)ccc1Sc1ccccc1)c1ccc([N+](=O)[O-])cc1 | > 30 µg/mL | 44.5 µM | 42.8 µM | 12.9 µM | > 30 µg/mL | 223 µg/mL (≈ 579 µM) | > 30 µg/mL | > 30 µg/mL |  |  |  |  |
| CC(C)(C)c1ccc([N+](C)(C)CCCN2c3ccccc3Sc3ccc(Cl)cc32)cc1 | 3.8 µg/mL |  |  |  | 0.02 µg/mL | 2.88 µg/mL | 0.13 µg/mL | < 1.1 µg/mL | 66 µM | 0.57 µM |  |  |
| O=C(Cc1ccccc1)Nc1cc(Cl)ccc1Sc1ccccc1 | > 30 µg/mL | 36.8 µM | 24.6 µM | 35.9 µM | 7.4 µg/mL (≈ 20.9 µM) | > 300 µg/mL | 30 µg/mL (≈ 84.8 µM) | > 30 µg/mL |  |  |  |  |
| C[N+](C)(CCCNc1cc(Cl)ccc1Sc1ccccc1)c1ccccc1 |  |  |  |  |  |  |  |  | 14.2 µM |  |  |  |
